Assay results from EPA's CvTdb concentration-time database.

Legend:
[1] = tested on: rat; test: amount in urine after dosing (umol); conditions: dosed: tert-amyl methyl ether, 38.4 ppm, inhalation, duration: 4 hr, F344 (Harlan Winkelmann)
[2] = tested on: human; test: amount in urine after dosing (umol); conditions: dosed: tert-amyl methyl ether, 38.4 ppm, inhalation, duration: 4 hr
Procedure, shortened: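 Data points giving concentration or amount against time came from published in vivo toxicokinetic studies and from two structured collections. PubMed searching, classifier screening and manual review located the studies. Most points were digitised from plot screenshots using WebPlotDigitizer, the rest were copied from tables, and all keep their reported units.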

[3] = tested on: Rat; test: concentration in urine after dosing; conditions: dosed: dibromoacetic acid, 40 mg/kg, oral, Male, F344
[4] = tested on: Rat; test: concentration in urine after dosing; conditions: dosed: dibromoacetic acid, oral, Male, F344
[5] = tested on: Rat; test: concentration in urine after dosing; conditions: dosed: dibromoacetic acid, 100 mg/kg, oral, Male, F344
[6] = tested on: Rat; test: concentration in urine after dosing; conditions: dosed: dibromoacetic acid, 40 mg/kg, oral, Male, F344; remark: listed apart in the source
[7] = tested on: Rat; test: concentration in urine after dosing; conditions: dosed: dibromoacetic acid, 100 mg/kg, oral, Male, F344; remark: listed apart in the source
[8] = tested on: Rat; test: concentration in plasma after dosing; conditions: dosed: Phenolphthalein, 25 mg/kg, iv, Female, F344
[9] = tested on: Rat; test: concentration in plasma after dosing; conditions: 4 h; dosed: Phenolphthalein; 25 mg/kg; iv; Male; F344
[10] = tested on: Rat; test: concentration in plasma after dosing; conditions: dosed: Phenolphthalein, 25 mg/kg, iv, Male, F344
[11] = tested on: Rat; test: concentration in plasma after dosing; conditions: dosed: Phenolphthalein, 25 mg/kg, iv, Female, F344; remark: listed apart in the source
[12] = tested on: Rat; test: concentration in plasma after dosing; conditions: dosed: Phenolphthalein, 25 mg/kg, iv, Female, F344; remark: listed apart in the source
[13] = tested on: Rat; test: concentration in plasma after dosing; conditions: dosed: Phenolphthalein, 25 mg/kg, iv, Female, F344; remark: listed apart in the source
[14] = tested on: Rat; test: concentration in plasma after dosing; conditions: 2.5 min; dosed: Phenolphthalein; 25 mg/kg; iv; Male; F344
[15] = tested on: Rat; test: concentration in plasma after dosing; conditions: dosed: Phenolphthalein, 25 mg/kg, iv, Female, F344; remark: listed apart in the source
[16] = tested on: Rat; test: concentration in plasma after dosing; conditions: dosed: Phenolphthalein, 25 mg/kg, iv, Female, F344; remark: listed apart in the source
[17] = tested on: Rat; test: concentration in plasma after dosing; conditions: dosed: Phenolphthalein, 25 mg/kg, iv, Female, F344; remark: listed apart in the source
[18] = tested on: Rat; test: concentration in plasma after dosing; conditions: 2.5 min; dosed: Phenolphthalein; 25 mg/kg; iv; Male; F344; remark: listed apart in the source
[19] = tested on: Rat; test: concentration in plasma after dosing; conditions: dosed: Phenolphthalein, 25 mg/kg, iv, Female, F344; remark: listed apart in the source
[20] = tested on: Rat; test: concentration in plasma after dosing; conditions: 3 h; dosed: Phenolphthalein; 25 mg/kg; iv; Male; F344
[21] = tested on: Rat; test: concentration in plasma after dosing; conditions: 16 h; dosed: Phenolphthalein; 25 mg/kg; iv; Female; F344
[22] = tested on: Rat; test: concentration in plasma after dosing; conditions: dosed: Phenolphthalein, 25 mg/kg, iv, Female, F344; remark: listed apart in the source
[23] = tested on: Rat; test: concentration in plasma after dosing; conditions: dosed: Phenolphthalein, 25 mg/kg, iv, Female, F344; remark: listed apart in the source
[24] = tested on: Rat; test: concentration in plasma after dosing; conditions: 3 h; dosed: Phenolphthalein; 25 mg/kg; iv; Male; F344; remark: listed apart in the source
[25] = tested on: Rat; test: concentration in plasma after dosing; conditions: dosed: Phenolphthalein, 25 mg/kg, iv, Female, F344; remark: listed apart in the source
[26] = tested on: Rat; test: concentration in plasma after dosing; conditions: dosed: Phenolphthalein, 25 mg/kg, iv, Male, F344; remark: listed apart in the source
[27] = tested on: Rat; test: concentration in plasma after dosing; conditions: 5 min; dosed: Phenolphthalein; 25 mg/kg; iv; Male; F344
[28] = tested on: Rat; test: concentration in plasma after dosing; conditions: dosed: Phenolphthalein, 25 mg/kg, iv, Female, F344; remark: listed apart in the source
[29] = tested on: Rat; test: concentration in plasma after dosing; conditions: 5 h; dosed: Phenolphthalein; 25 mg/kg; iv; Male; F344
[30] = tested on: Rat; test: concentration in plasma after dosing; conditions: dosed: Phenolphthalein, 25 mg/kg, iv, Female, F344; remark: listed apart in the source
[31] = tested on: Rat; test: concentration in plasma after dosing; conditions: 1 h; dosed: Phenolphthalein; 25 mg/kg; iv; Male; F344
[32] = tested on: Rat; test: concentration in plasma after dosing; conditions: 16 h; dosed: Phenolphthalein; 25 mg/kg; iv; Female; F344; remark: listed apart in the source
[33] = tested on: Rat; test: concentration in plasma after dosing; conditions: 5 min; dosed: Phenolphthalein; 25 mg/kg; iv; Male; F344; remark: listed apart in the source
[34] = tested on: Rat; test: concentration in plasma after dosing; conditions: dosed: Phenolphthalein, 25 mg/kg, iv, Female, F344; remark: listed apart in the source
[35] = tested on: Rat; test: concentration in plasma after dosing; conditions: dosed: Phenolphthalein, 25 mg/kg, iv, Male, F344; remark: listed apart in the source
[36] = tested on: Rat; test: concentration in plasma after dosing; conditions: dosed: Phenolphthalein, 25 mg/kg, iv, F344
[37] = tested on: Rat; test: concentration in plasma after dosing; conditions: dosed: Phenolphthalein, 25 mg/kg, iv, Male, F344; remark: listed apart in the source
[38] = tested on: Rat; test: concentration in plasma after dosing; conditions: 5 h; dosed: Phenolphthalein; 25 mg/kg; iv; Male; F344; remark: listed apart in the source
[39] = tested on: rat; test: concentration in blood after dosing; conditions: dosed: acrylonitrile, male

CC(C)(O)CC(=O)O [3-hydroxy-3-methyl butyrate]
[1]
Conditions	amount in urine
6.001 h	0.652
12.07 h	0.695
18.1 h	0.787
24.1 h	0.425
30 h	0.178
36.09 h	0.517
42.12 h	0.736
48.11 h	0.23

CC(C)(O)CC(=O)O [3-hydroxy-3-methyl-butyrate]
[2]
Conditions	amount in urine
6.255 h	52.2
12.14 h	81.7
18.19 h	45.7
24.05 h	43.6
30.19 h	32.9
36.26 h	24.2
42.12 h	11.1
48.2 h	19.7
305 s	19.7

O=C(O)C(=O)O [Oxalic acid]
concentration in urine [ng/mL]
Conditions	0 h	2 h	4 h	8 h	24 h	48 h
[3]	63000	–	–	71100	99300	133000
[5]	53400	–	133000	–	68000	72600
[6]	63800	26200	–	–	88700	130000
[7]	63600	78100	108000	98200	103000	224000

concentration in urine [ng/mL], [4]
Conditions	0 h	4 h	8 h	24 h	48 h
40 mg/kg	74600	52700	63500	89100	116000
100 mg/kg	64800	105000	–	108000	154000

O=C1OC(c2ccc(O)cc2)(c2ccc(O)cc2)c2ccccc21 [Phenolphthalein]
Conditions	concentration in plasma [ng/mL]
[8], 2 h	261
[8], 8 h	46.7
[10], 1 h	2380
[10], 6 h	199
[11], 3 h	153
[11], 12 h	26.7
[12], 4 h	47.5
[12], 7 h	15.5
[13], 5 min	52100
[13], 24 h	23
[15], 5 h	58.5
[15], 10 h	17.4
[16], 2.5 min	167000
[16], 20 h	17.4
[17], 2.5 min	164000
[17], 20 h	22
[19], 3 h	336
[19], 12 h	96
[22], 2 h	261
[22], 8 h	43.2
[23], 1 h	1400
[23], 6 h	392
[25], 4 h	127
[25], 7 h	36.5
[26], 2 h	662
[26], 8 h	83.6
[28], 1 h	841
[28], 6 h	290
[30], 5 h	56.9
[30], 10 h	70.2
[34], 5 min	5180
[34], 24 h	69.4
[35], 2 h	636
[35], 8 h	110
[37], 4 h	366
[37], 7 h	63

Conditions	concentration in plasma [ng/mL]
[9]	25.1
[14]	219000
[18]	216000
[20]	561
[21]	24.5
[24]	94.5
[27]	58300
[29]	19.1
[31]	1990
[32]	20.3
[33]	58500
[38]	552

concentration in plasma [ng/mL], [36]
Conditions	Female	Male
1 h	1090	1790
2 h	259	592
2.5 min	115000	195000
3 h	290	43.2
4 h	173	317
5 h	105	691
5 min	52300	51000
6 h	89.9	59.4
7 h	56.9	248
8 h	32.4	274
10 h	45.5	42.3
12 h	98.5	–
16 h	120	20.2
20 h	18.6	–
24 h	60.2	–

C=CC#N [acrylonitrile]
[39], inhalation, duration: 3 hr, Sprague-Dawley
Conditions	concentration in blood [ng/mL]
0.103 h, 186 ppm	329
0.1717 h, 291 ppm	588
0.1772 h, 186 ppm	250
0.1774 h, 254 ppm	263
0.2565 h, 291 ppm	287
0.2613 h, 254 ppm	235
0.2676 h, 186 ppm	115
90 s, 254 ppm	1640
94 s, 291 ppm	1960
110 s, 186 ppm	911
337 s, 291 ppm	926
345 s, 254 ppm	473

[39], iv, Fisher 344 CDF(F344)/CrlBR
Conditions	concentration in blood [ng/mL]
0.1675 h, 84 mg/kg	28200
0.1682 h, 3.4 mg/kg	740
0.1683 h, 55 mg/kg	27200
0.1717 h, 47 mg/kg	13400
0.2068 h, 55 mg/kg	21000
0.208 h, 3.4 mg/kg	430
0.2102 h, 47 mg/kg	11800
0.2128 h, 84 mg/kg	27300
0.2495 h, 3.4 mg/kg	259
0.2506 h, 55 mg/kg	17400
0.2512 h, 84 mg/kg	22400
0.2575 h, 47 mg/kg	10900
0.5008 h, 55 mg/kg	6770
0.5014 h, 3.4 mg/kg	140
0.5026 h, 47 mg/kg	3040
0.5056 h, 84 mg/kg	11300
0.6636 h, 55 mg/kg	3100
0.6706 h, 47 mg/kg	1600
0.6711 h, 84 mg/kg	6700
0.9964 h, 55 mg/kg	393
1.005 h, 47 mg/kg	287
1.006 h, 84 mg/kg	1590
1.248 h, 55 mg/kg	396
1.25 h, 47 mg/kg	244
1.25 h, 84 mg/kg	532
182 s, 3.4 mg/kg	4950
183 s, 55 mg/kg	71400
188 s, 84 mg/kg	156000
196 s, 47 mg/kg	52800
303 s, 55 mg/kg	47200
306 s, 3.4 mg/kg	3110
307 s, 84 mg/kg	88300
309 s, 47 mg/kg	38100
